Assay type in all cases: cell-based, Escherichia coli
Test [1] deals with MG1655. As to the kind of experiment: MIC determination by broth microdilution. As to conditions: MG1655, non-cation-adjusted Mueller-Hinton broth (MHB-I), low-binding plastic, 37°C, 18 h, turbidity OD595. In general terms: In broth dilution the organism is exposed to a series of concentrations in liquid medium.
Test [2] relates to NrdA protein. As to the kind of experiment: Western-blot analysis of NrdA protein level. To be noted: 8 μM PNA-peptide, 3 h, AB medium, WT cells, band intensity relative to WT.
Test [3] has as its system E. coli. As to the kind of experiment: MIC of chloramphenicol and nalidixic acid in AB medium. As to conditions: printed as the concentration equal to 10×MIC.
Test [4] deals with WT E. coli cells. As to the kind of experiment: Macromolecular synthesis. As to conditions: nalidixic acid 40 mg/L (10×MIC), AB medium without casamino acids, single experiment.
In test [5] the test system is WT carrying pCC:nrdAByfaE. As to the kind of experiment: Time-kill assay, WT carrying pCC:nrdAByfaE. To be noted: 50 μM HU, 5 h, MHB-I.
Test [6] has as its system Strain SMR14350. As to the kind of experiment: In vivo double-stranded DNA break visualization. To be noted: ciprofloxacin 0.0125 mg/L, 4 h, AB medium, mean±SD of three determinations. In a few lines: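 E. coli Gam-GFP reporter strain SMR14350 grown exponentially at 37°C in AB minimal medium (10 mg/L thiamine, 0.2% glucose, 0.5% casamino acids), diluted to OD450 0.05. PNA-peptide test compound (8 μM) or ciprofloxacin (0.0125 mg/L) added with anhydrotetracycline (10 mg/L) to induce Gam-GFP, for 4 h. Foci scored by fluorescence microscopy in three independent experiments (2553–3860 cells per condition).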

Some results are limits rather than exact numbers.

Molecule “H-(KFF)3K-eg1-ATTGAT TGC G -NH2 [PNA5866]” gave an MIC in test [1] of 16 µM. For the same molecule, in test [2], the “decrease of cellular NrdA protein level” value is “did not inhibit NrdA protein levels”. For the molecule `CCn1cc(C(=O)O)c(=O)c2ccc(C)nc21` [nalidixic acid], the “10×MIC” value in test [3] was determined as 40 µg/mL. In addition, the “DNA synthesis (DNA replication)” value in test [4] is “faster cessation of DNA replication”. For `O=C(N[C@H](CO)[C@H](O)c1ccc([N+](=O)[O-])cc1)C(Cl)Cl` [chloramphenicol], in test [3], the “10×MIC” value turned out to be 80 µg/mL. Consider `NC(=O)NO` [HU, hydroxyurea], for which the “reduction in cfu/mL, HU alone” value in test [5] is listed as less than 1 log.

As to `O=C(O)c1cn(C2CC2)c2cc(N3CCNCC3)c(F)cc2c1=O` [ciprofloxacin], the “percentage of cells with Gam-GFP foci” value in test [6] turned out to be 51.9 ± 6.9%.

The term MIC denotes the smallest concentration in the dilution series that meets the test's criterion for growth inhibition. A higher MIC goes with a less susceptible organism.

The values are drawn from paper PMC8521395 (Journal of Antimicrobial Chemotherapy, 2021).
